Source: PubChem BioAssay (Johns Hopkins Ion Channel Center)
The list is not random: actives were taken first. Their share in the collection is about 3.5%.
RGS4 block: RGS4 inhibitors, primary screen, cell-based, HEK293 M3R inducible RGS4, calcium flux; Regulator of G-protein signaling 4 (Homo sapiens), P49798; Fluo-4 calcium flux; hits give high values; triggered by carbachol at its EC20; B-score at 10 µM; hit rate 0.45% among 310,000; AID 463165, 2010;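 active = B-score, a plate-corrected calcium signal, over three deviations above library mean, with baseline fluorescence within five deviations of library mean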;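 note: RGS4 expression induced by doxycycline in cells with stable M3 receptor; B-score is computed from the integrated fluorescence ratio over baseline after carbachol; higher B-score means a larger calcium signal and so more RGS4 inhibition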
Target sequence (P49798 whole entry, looked up): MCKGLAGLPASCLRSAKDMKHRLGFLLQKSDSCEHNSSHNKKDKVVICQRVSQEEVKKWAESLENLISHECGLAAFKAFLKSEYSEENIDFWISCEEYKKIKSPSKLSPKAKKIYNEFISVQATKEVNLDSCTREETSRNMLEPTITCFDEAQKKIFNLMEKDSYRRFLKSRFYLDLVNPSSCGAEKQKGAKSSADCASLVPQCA
MrgX1 PAM: positive allosteric modulators of MrgX1, primary screen, HEK293 cells, Fluo-4 calcium flux; Mas-related G-protein coupled receptor member X1 (Homo sapiens), Q96LB2; FDSS; hits give high values; B-score at 10 µM; hit rate 0.63% among 310,000;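 active = plate-corrected calcium response at least 3 library SD above typical, normal starting fluorescence, not activating the receptor alone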;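 note: compound read alongside a low EC10 to EC30 dose of BAM8-22 agonist; peak minus trough fluorescence over baseline measured at the second addition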
Target sequence (Q96LB2 whole entry, looked up): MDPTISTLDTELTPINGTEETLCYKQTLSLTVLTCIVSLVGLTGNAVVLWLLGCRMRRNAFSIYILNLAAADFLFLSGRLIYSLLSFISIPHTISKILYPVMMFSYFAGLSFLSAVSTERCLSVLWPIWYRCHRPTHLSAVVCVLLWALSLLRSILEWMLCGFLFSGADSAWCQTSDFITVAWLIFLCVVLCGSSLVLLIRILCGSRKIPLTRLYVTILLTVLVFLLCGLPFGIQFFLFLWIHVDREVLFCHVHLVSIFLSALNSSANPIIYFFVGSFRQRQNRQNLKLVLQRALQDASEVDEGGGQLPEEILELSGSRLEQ
MrgX1 agonist: agonists of human MrgX1 receptor, primary screen, HEK293 cells, Fluo-4 calcium flux; Fluo-4 calcium fluorescence, agonist mode; hits give high values; hit rate 0.44% among 310,000; Mas-related G-protein coupled receptor member X1 (Homo sapiens), Q96LB2; B-score at 10 µM;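 active = calcium response B-score plate-corrected fluorescence ratio at least 3 library SD, with starting fluorescence B-score inside 5 SD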
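Assay system: MrgX1-expressing HEK293 cells / Amount: fifteen thousand cells per well / Doses: test compound in the initial addition of three / Timing: cells plated overnight, dye loaded 0.5 h 37 °C, 0.5 h room temperature / Technique: kinetic calcium dye fluorescence, Fluo-4 NW / Control set: positive and negative controls per plate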
RGS4 act: RGS4 potentiators or activators, primary screen, cell-based, HEK293 M3R inducible RGS4, calcium flux; carbachol calcium flux Fluo4; hits give low values; B-score at 10 µM; hit rate 0.92% among 310,000;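 active = B-score of the integrated calcium signal more than 4 SD below the library mean, with starting fluorescence not abnormally high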;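 note: negative B-score means reduced calcium response which marks RGS4 activation or potentiation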
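Assay system: Inducible-RGS4 HEK293 cells carrying M3 receptor | Schedule: Compound preincubation 20 min at room temperature before agonist | Signal: Kinetic calcium fluorescence imaging with Fluo4-AM dye, 2 µM | Read-out basis: B score from integrated fluorescence ratio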
MrgX1 antagonist: antagonists of human MrgX1 receptor, primary screen, HEK293 cells, Fluo-4 calcium flux. Mas-related G-protein coupled receptor member X1 (Homo sapiens), Q96LB2. BAM8-22 antagonism; hits give low values. B-score at 10 µM. hit rate 1.3% among 310,000. AID 588676, 2011;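 active = calcium-response B-score plate-corrected more than 3 library SD below zero, starting fluorescence within 5 deviations, no agonist response on first addition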;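 note: peak minus trough fluorescence over baseline after final BAM8-22 challenge near maximal dose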
MrgX1 allo conf: MrgX1 positive allosteric modulators, duplicate retest, confirmation, HEK293 cells, Fluo-4 calcium flux; shares compounds with MrgX1 PAM; Fluo-4 calcium fluorescence, FDSS; activation (ratio percentage), % at 10 µM; hit rate 13% among 1,200;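 active = ratio at least 3 SD above the weak peptide control, stable starting fluorescence, no direct agonism earlier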;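 note: compound followed by low BAM8-22 agonist challenge near EC20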
MrgX1 ant reconf: MrgX1 receptor antagonists, duplicate retest, confirmation, HEK293 cells, Fluo-4 calcium flux | shares compounds with MrgX1 antagonist | BAM8-22 calcium flux; hits give low values | hit rate 19% among 2,300 | AID 602420, 2012 | remaining BAM8-22 calcium response % of control (hits give low values), % at 10 µM;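 active = remaining agonist calcium response no higher than 100% minus 3 SD of agonist-only control wells, with starting fluorescence near control levels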;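 note: agonist BAM8-22 given at a near maximal EC90 to ECmax level; peak minus minimum fluorescence divided by baseline after agonist addition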
HEK293 Ca flux: nonspecific calcium signal in parental HEK293, confirmation, counter-screen for MrgX1 antagonist project, parental HEK293 cells, Fluo-4 calcium flux; shares compounds with MrgX1 antagonist; Fluo-4 calcium fluorescence, FDSS; fluorescence ratio F(max-min)/F0 at 10 µM; hit rate 2% among 4,000; AID 624111, 2012;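 active = duplicate-averaged calcium fluorescence ratio at least three times the standard deviation of buffer wells, a nonspecific response in parental cells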
HEK293 Ca counter: calcium response in parental HEK293 cells, primary screen, counter-screen for MrgX1 allosteric activator project, cell-based, Fluo-4 calcium flux, duplicate; Fluo-4 fluorescence ratio; hits give high values; shares compounds with MrgX1 antagonist; AID 624114, 2012; hit rate 0.4% among 4,000; fluorescence ratio F(max-min)/F0 at 10 µM;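 active = calcium fluorescence ratio, averaged over duplicates, at least 3 SD of the buffer-well ratio, meaning a nonspecific response in receptor-free cells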;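 note: untransfected parental HEK293 lacking MrgX1 used as counterscreen for MrgX1 allosteric activators; fluorescence change taken during the second addition on a kinetic imager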
HEK293 Ca cntr2: calcium response in parental HEK293 cells, primary screen, counter-screen for MrgX1 agonist project, cell-based, Fluo-4 calcium flux, duplicate, agonist mode; Fluo-4 calcium fluorescence (FDSS); hits give high values; fluorescence ratio F(max-min)/F0 at 10 µM; AID 624115, 2012; shares compounds with MrgX1 antagonist; hit rate 8.7% among 4,000;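 active = calcium fluorescence ratio at least three times the spread of buffer wells, meaning a non-specific response in parental cells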
Starred values were filed as active, the others as inactive; i = inactive; . = no result given.

SMILES	RGS4 block	MrgX1 PAM	MrgX1 agonist	RGS4 act	MrgX1 antagonist	MrgX1 allo conf	HEK293 Ca flux	HEK293 Ca counter	HEK293 Ca cntr2	others
CN(C)c1nc(N)nc(N(c2ccccc2)c2ccccc2)n1	i	7.4*	i	i	i	i	i	i	i
O=C(CCC(=O)N(CC(=O)NC1CCCCC1)c1ccc(F)cc1)Nc1ccccn1	i	i	i	i	i	.	.	.	.
CC1CC(C)CN(CCCNS(=O)(=O)c2ccc3c(c2)oc(=O)n3C)C1 (stereo not drawn)	i	i	i	i	i	.	.	.	.
COc1ccccc1-c1cn[nH]c1-c1ccc(OCc2ccccc2)cc1O	i	i	i	i	i	.	.	.	.
O=C(NCc1cc2ccccc2[nH]1)c1ccccc1F	i	i	i	i	i	.	.	.	.
Cc1cc(Cl)ccc1NC(=S)NCC(O)c1ccccc1 (stereo not drawn)	i	22*	i	i	i	i	i	i	i
CC(C)(C)OC(=O)[C@H](Cc1ccccc1)NC(=O)c1nc[nH]c1C(=O)N1CCN(C(=O)OC(C)(C)C)CC1	i	i	i	i	i	.	.	.	.
Cc1ccc(NS(=O)(=O)c2cc3c4c(cccc4c2)C(=O)NC3=O)cc1C	i	i	i	i	i	.	.	.	.
Cc1c(Cl)cccc1NC(=O)CC1NCCNC1=O (stereo not drawn)	i	13*	i	i	i	i	i	i	i
COc1ccc(S(=O)(=O)c2c(O)c3ccc(C(=O)Nc4cccc(F)c4)cc3[nH]c2=O)cc1	i	17*	i	i	i	i	i	i	i
CC12CC3(C)CC(C)(C1)CC(C(=O)NC(=S)N1CCCC1)(C2)C3	i	i	i	i	i	.	.	.	.
O=S(=O)(c1ccc(-c2ccon2)s1)N1CCCC1	i	i	i	i	i	.	.	.	.
COc1ccc(C(=O)c2ccc(N(C)C)cc2)c(OC)c1	i	8.7*	i	i	i	i	i	i	i
O=S(=O)(CC(O)COc1ccc(Br)cc1)c1ccccc1 (stereo not drawn)	i	9*	i	i	i	i	i	i	i
O=C(COc1ccccc1Br)NC1CCCC1	i	7.3*	i	i	i	i	i	i	i
CCOC(=O)C1CCN(C(=O)CN2C(=O)c3cccnc3Oc3ccccc32)CC1	i	8.3*	i	i	i	i	i	i	i
CCN1CCN(CCNC(=O)c2ccc3c(c2)N(Cc2ccc(F)cc2)C(=O)/C(=C/c2ccccc2)S3)CC1	i	21*	i	i	-16*	i	i	i	i	MrgX1 ant reconf=66%*
O=C(COc1ccccc1F)NCc1ccc(-n2cccc2)cc1	i	i	i	i	i	.	.	.	.
O=C(NCCc1ccccc1C(F)(F)F)C1CCC(=O)N(C2CC2)C1 (stereo not drawn)	i	i	i	i	i	.	.	.	.
C#CC(CC)(CC)NC(=S)Nc1cccc(C(C)=O)c1	i	8.3*	i	i	i	i	i	i	i
CCOC(=O)/C(C#N)=C/c1cn(CCC(=O)O)nc1-c1ccc(OC)cc1	i	i	i	i	i	.	.	.	.
CCOc1ccccc1NC(=O)C(C)SCc1ccccc1 (stereo not drawn)	i	i	i	i	i	.	.	.	.
O=C(Nc1ccc(C(=O)NC2CCCCC2)cc1)c1cccnc1	i	10*	i	i	i	i	i	i	i
NC(=S)N/N=C/c1ccc2cccc(OCc3ccccc3)c2n1	i	i	i	i	i	.	.	.	.
CCc1nnc(NC(=O)c2cc(-c3ccccn3)nc3ccc(Br)cc23)s1	i	i	i	i	i	.	.	.	.
SMILES	RGS4 block	MrgX1 PAM	MrgX1 agonist	RGS4 act	MrgX1 antagonist	MrgX1 allo conf	HEK293 Ca flux	HEK293 Ca counter	HEK293 Ca cntr2	others
Cc1ccc(C(=O)N2CCCC(CCC(=O)N3CCN(c4ccccn4)CC3)C2)cc1C (stereo not drawn)	i	7.8*	i	i	i	i	i	i	i
O=C(CSc1nnnn1C1CCCC1)Nc1ccccc1N1CCOCC1	i	7.9*	i	i	i	i	i	i	i
COc1ccc(CN2C3CCC2CC(NC(=O)c2cc(OC)c(OC)c(OC)c2)C3)cc1 (stereo not drawn)	i	i	i	i	i	.	.	.	.
CCOC(=O)Cn1c(COc2ccccc2OC)[n+](C)c2ccccc21	i	i	i	i	i	.	.	.	.
Cc1ccc(S(=O)(=O)N(C)c2ccc(C(=O)Nc3ccc(C)cn3)cc2)cc1	i	i	i	i	i	.	.	.	.
N=c1n(CC(=O)c2cccs2)c2ccccc2n1Cc1ccccc1	i	i	i	i	i	.	.	.	.
O=C(Nc1ccc(F)cc1)C(=O)C1C(=O)Nc2ccccc21 (stereo not drawn)	i	6.6*	i	i	i	i	i	i	i
Cc1cccc(CNC(=O)Cn2ccc3cc(S(=O)(=O)N4CCCCCC4)ccc32)c1	i	i	i	i	i	.	.	.	.
CCN(CC)S(=O)(=O)c1cccc(NC2=NCC(C)S2)c1 (stereo not drawn)	i	9.1*	i	i	i	i	i	i	i
O=C(/C=C/Nc1ccc(F)c(F)c1)c1cccs1	i	i	i	i	i	.	.	.	.
COC(=O)CN1C(=O)N/C(=C/c2ccccc2OC)C1=O	i	i	i	i	i	.	.	.	.
